IDH1 mut inh = IDH1 R132H (human) inhibition. IDH1 R132H reductase, diaphorase/resazurin fluorescence, 60 min. O75874. 70,000 tested, 0.18% active. AID 624101. inhibition, % at 10 µM; in the data active = inhibition above about 34%; inconclusive = no clear call, values can overlap the other calls; inactive = below about 11%;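 note: 0% = DMSO and 100% = no enzyme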
Target sequence (O75874 whole entry R132H): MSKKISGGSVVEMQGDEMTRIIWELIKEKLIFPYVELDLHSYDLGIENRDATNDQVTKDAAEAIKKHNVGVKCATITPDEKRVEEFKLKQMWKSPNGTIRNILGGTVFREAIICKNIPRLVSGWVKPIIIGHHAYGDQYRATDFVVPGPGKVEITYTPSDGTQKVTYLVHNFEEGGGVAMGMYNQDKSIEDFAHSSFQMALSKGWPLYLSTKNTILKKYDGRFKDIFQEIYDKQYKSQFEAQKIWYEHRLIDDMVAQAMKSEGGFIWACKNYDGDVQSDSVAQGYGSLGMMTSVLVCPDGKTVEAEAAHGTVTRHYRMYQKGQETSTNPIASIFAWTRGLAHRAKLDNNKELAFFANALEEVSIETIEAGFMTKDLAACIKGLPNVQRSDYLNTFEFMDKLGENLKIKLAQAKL
KDM4C inh = inhibitors of human demethylase GASC-1 KDM4C; inhibition, % at 12.5 µM; AID 720574; 96,000 tested, 0.15% active; GST-KDM4C 2-372, H3K9me3 peptide, LANCE TR-FRET; Q9H3R0;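 active = mean replicate inhibition above about 25%, with at least 55% of replicates also reaching it, limit read from the data, passing the limit was not always enough; inconclusive = only one of those two conditions met; inactive = neither condition met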
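Material: N-terminal GST-fused human GASC-1 (KDM4C) fragment, residues 2-372. Input: 10 nM enzyme. Incubation: enzyme reaction 30 min, then detection 60 min, both room temperature. Doses: one test concentration per compound. Read-out basis: inhibition from TR-FRET ratio decrease. Detection: LANCE TR-FRET, excitation 340 nm, emissions 618 and 671 nm.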
T cruzi growth-1 = blocks T. cruzi growth in NIH3T3 culture. T. cruzi beta-gal in NIH3T3, GalScreen luminescence, 90 h. inhibition, % at 8.34 µM. 77,000 tested, 5.9% active. AID 624255;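 active = mean inhibition above about 93%, with at least 55% of replicates each passing it, limit read from the data, passing the limit was not always enough; inconclusive = only one of those two conditions holds; inactive = neither condition holds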
T cruzi growth-2 = inhibitors of T. cruzi proliferation. T. cruzi beta-gal in NIH3T3, GalScreen luminescence, 90 h. 5,600 tested, 72% active. shares compounds with T cruzi growth-1. inhibition, % at 8.35 µM;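 active = mean replicate inhibition above about 95% and at least 55% of replicates individually reaching it, limit read from the data; inconclusive = only one of the two criteria is met; inactive = neither criterion is met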
T cruzi growth-3 = Trypanosoma cruzi proliferation inhibition; shares compounds with T cruzi growth-1; T. cruzi beta-gal in NIH3T3, GalScreen luminescence, 90 h; inhibition, % at 2.09 µM; 5,600 tested, 21% active;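 active = mean inhibition above about 95%, with at least 55% of replicates also reaching it, limit read from the data; inconclusive = meets just one of the two conditions; inactive = meets neither condition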;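 note: plate controls were neutral control median for no effect and positive control median for full effect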
3T3 cytotox = cytotoxicity in mouse NIH/3T3 fibroblasts | shares compounds with T cruzi growth-1 | AID 651742 | 5,600 tested, 14% active | cytotoxicity (signal decrease), % at 8.35 µM | NIH/3T3 viability, CellTiter-Glo ATP luminescence, 90 h;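 active = mean signal decrease across replicates above about 35% based on untreated-well scatter, with enough replicates individually passing, limit read from the data; inconclusive = no rule stated though some were filed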;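 note: 0% = median of neutral control wells and 100% = median of positive control wells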
NIH3T3 tox 2 = cytotoxicity in mouse NIH/3T3 fibroblasts; shares compounds with T cruzi growth-1; NIH/3T3 viability, CellTiter-Glo ATP luminescence, 90 h; AID 651744; inhibition, % at 24.9 µM; 5,600 tested, 56% active;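 active = mean loss of cell viability signal at or above a set limit, and enough replicates individually reaching it; inconclusive = meets only the mean limit or only the replicate share; inactive = meets neither condition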;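 note: 0% = median of neutral control wells and 100% = median of positive control wells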
* marks the source's active call; other numbers are inactive results. Shown is part of a subset that was picked to be rich in hits.

CCN1[C@@H]2c3ccc(-c4ccc(F)cc4)c(=O)n3C[C@@H]2[C@@H](CO)[C@@H]1C(=O)Nc1ccccc1 was read as KDM4C inh 8.
For O=C(Cc1ccncc1)N1CC[C@@H]2[C@H](CO)Nc3ccc(-c4ccccc4F)cc3[C@@H]21 the results were KDM4C inh 1, T cruzi growth-1 112*, T cruzi growth-2 107*, T cruzi growth-3 69, 3T3 cytotox 17 and NIH3T3 tox 2 inconclusive.
C[C@@H]1CCCCO[C@@H](CN(C)S(=O)(=O)c2cccs2)[C@@H](C)CN([C@H](C)CO)C(=O)c2cc(NC(=O)c3ccncc3)ccc2O1 was read as KDM4C inh -1.
CCCN(C)C[C@@H]1OCCCC[C@@H](C)Oc2ccc(NC(=O)C3CCCCC3)cc2C(=O)N([C@@H](C)CO)C[C@@H]1C was read as IDH1 mut inh 1, KDM4C inh 0 and T cruzi growth-1 85.
`Cc1ccccc1-c1ccc2c(c1)O[C@@H](CN(C)Cc1ccncc1)[C@@H](C)CN([C@@H](C)CO)S2(=O)=O` gave IDH1 mut inh 0, KDM4C inh 0 and T cruzi growth-1 90.
Screening CN1c2ccc(C3=CCCCC3)cc2[C@@H]2[C@@H](CCN2C(=O)C2CCOCC2)[C@H]1CO returned KDM4C inh 16, T cruzi growth-1 105*, T cruzi growth-2 102*, T cruzi growth-3 73, 3T3 cytotox 5 and NIH3T3 tox 2 18.
Screening COc1ccc(C#Cc2ccc3c(c2)[C@H]2[C@H](CCN2S(=O)(=O)c2ccccc2C)[C@H](CO)N3)cc1 returned KDM4C inh -1 and T cruzi growth-1 77.
CCCC(=O)Nc1ccc2c(c1)OC[C@H](C)N(Cc1cncnc1)C[C@H](C)[C@H](OC)CN(C)C2=O was read as IDH1 mut inh 0, KDM4C inh -1 and T cruzi growth-1 38.
For N#C[C@H]1[C@@H](c2ccc(C#CC3CCCCC3)cc2)[C@H](CO)N1S(=O)(=O)c1ccccc1 the results were KDM4C inh 0 and T cruzi growth-1 82.
C[C@@H]1CCCCO[C@H](CN(C)S(=O)(=O)c2ccc(F)cc2)[C@H](C)CN([C@H](C)CO)C(=O)c2cc(NS(=O)(=O)c3ccc(F)cc3)ccc2O1 was read as IDH1 mut inh 2, KDM4C inh -1, T cruzi growth-1 115*, T cruzi growth-2 106*, T cruzi growth-3 inconclusive, 3T3 cytotox 10 and NIH3T3 tox 2 -5.
Screening COCc1cn(CC[C@H]2CC[C@H](NC(=O)CCN3CCCCC3)[C@@H](CO)O2)nn1 returned IDH1 mut inh 0, KDM4C inh 2 and T cruzi growth-1 -32.
`C[C@@H]1CN([C@H](C)CO)C(=O)c2cc(NC(=O)Nc3ccc(F)cc3)ccc2O[C@@H](C)CCCCO[C@H]1CN(C)S(=O)(=O)c1ccc(Cl)cc1` gave IDH1 mut inh -2 and T cruzi growth-1 88.
For CC(C)CC#Cc1ccc2c(c1)O[C@@H](CN(C)C(=O)c1cccc(F)c1)[C@@H](C)CN([C@@H](C)CO)S2(=O)=O the results were IDH1 mut inh 0, KDM4C inh -1, T cruzi growth-1 102*, T cruzi growth-2 105*, T cruzi growth-3 105*, 3T3 cytotox 14 and NIH3T3 tox 2 104*.
`C[C@@H]1CCCCO[C@@H](CN(C)C(=O)CCCN(C)C)[C@H](C)CN([C@H](C)CO)C(=O)c2cc(NC(=O)Nc3cccc4ccccc34)ccc2O1` gave IDH1 mut inh -18, KDM4C inh 6 and T cruzi growth-1 74.
For C/C=C/c1ccc([C@@H]2[C@H](CO)N3CCCCN(C(=O)Nc4ccc(F)cc4)C[C@@H]23)cc1 the results were KDM4C inh 8 and T cruzi growth-1 59.
For C[C@H](CO)N1C[C@H](C)[C@@H](CN(C)C(=O)C2CC2)Oc2ncc(-c3ccccc3F)cc2C1=O the results were IDH1 mut inh 4, KDM4C inh 0 and T cruzi growth-1 28.
Screening CCNC(=O)C[C@@H]1CC[C@H]2[C@@H](COC[C@@H](O)CN2C(=O)Nc2cccc(OC)c2)O1 returned KDM4C inh 2.
For C[C@@H]1CCCCO[C@@H](CN(C)Cc2ccncc2)[C@H](C)CN([C@@H](C)CO)C(=O)c2cc(NC(=O)Nc3cccc4ccccc34)ccc2O1 the results were KDM4C inh -1 and T cruzi growth-1 106.
COc1cccc(-c2ccc([C@@H]3[C@@H](CO)N4CCCCN(S(=O)(=O)c5cccs5)C[C@H]34)cc2)c1 was read as KDM4C inh -1 and T cruzi growth-1 67.
CO[C@@H]1CN(C)C(=O)c2ccc(NC(=O)c3nc4ccccc4s3)cc2OC[C@@H](C)N(Cc2cccnc2)C[C@H]1C was read as KDM4C inh -3 and T cruzi growth-1 73.
O=C(Cc1ccccc1)N1CC[C@@H]2[C@H]1c1cc(C#Cc3ccccc3)ccc1N[C@@H]2CO was read as KDM4C inh -1, T cruzi growth-1 105*, T cruzi growth-2 89, T cruzi growth-3 61, 3T3 cytotox -1 and NIH3T3 tox 2 106*.
Screening O=C(C[C@@H]1C[C@@H]2c3cc(NC(=O)C4CCOCC4)ccc3O[C@@H]2[C@@H](CO)O1)NCc1ccc(Oc2ccccc2)cc1 returned IDH1 mut inh 1, KDM4C inh -1 and T cruzi growth-1 31.
`C[C@@H]1CN([C@H](C)CO)S(=O)(=O)c2ccc(-c3ccc(F)cc3)cc2O[C@@H]1CN(C)C(=O)C1CCOCC1` gave KDM4C inh -1 and T cruzi growth-1 30.
For C/C=C/c1ccc([C@H]2[C@H](CO)N3CCCCN(C(=O)Nc4ccc(F)cc4)C[C@@H]23)cc1 the results were KDM4C inh 1 and T cruzi growth-1 90.
O=C(C[C@@H]1CC[C@@H]2[C@H](COC[C@@H](O)CN2C(=O)Nc2cccc(Cl)c2)O1)N1CCCCC1 was read as KDM4C inh -1, T cruzi growth-1 109*, T cruzi growth-2 39, T cruzi growth-3 21, 3T3 cytotox -1 and NIH3T3 tox 2 -21.
`CC(C)CC#Cc1ccc2c(c1)O[C@H](CN(C)C(=O)Nc1ccccc1)[C@@H](C)CN([C@@H](C)CO)S2(=O)=O` gave IDH1 mut inh 0, KDM4C inh -1, T cruzi growth-1 125*, T cruzi growth-2 105*, T cruzi growth-3 inconclusive, 3T3 cytotox 11 and NIH3T3 tox 2 101*.
For C[C@@H]1CN([C@@H](C)CO)C(=O)c2cc(NS(=O)(=O)c3ccccc3)ccc2O[C@@H](C)CCCCO[C@H]1CN(C)Cc1ccccc1 the results were IDH1 mut inh 2 and KDM4C inh -1.

Assay outcomes (PubChem BioAssay)
